The EternaBench riboswitch data

System: MS2 coat protein
Assay: apparent Kd, MS2 coat protein; higher = weaker binding; RNA-MaP array; FMN 200 µM where present
How it was run: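 Binding was read on Illumina sequencing-chip clusters where stalled E. coli RNA polymerase had transcribed each design. A titration of SNAP-549-labelled MS2 coat protein began at 0.7 or 1.5 nM and doubled to 3 µM, once without ligand and once with constant ligand, in 100 mM Tris-HCl pH 7.5, 80 mM KCl, 4 mM MgCl2, BSA, DTT, yeast tRNA and Tween-20. The apparent Kd is the median of filtered per-cluster binding-curve fits, based on green signal normalised to red-channel RNA signal and control-cluster median Fmax.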

[1] = designed as: OFF switch for flavin mononucleotide, no ligand
[2] = ligand present: flavin mononucleotide, designed as: OFF switch for flavin mononucleotide
[3] = designed as: ON switch for flavin mononucleotide, no ligand
[4] = ligand present: flavin mononucleotide, designed as: ON switch for flavin mononucleotide

| Sequence | apparent Kd [1] [nM] | apparent Kd [2] [nM] | apparent Kd [3] [nM] | apparent Kd [4] [nM] |
| --- | --- | --- | --- | --- |
| GUCAGCUCGUGAGGAUAUACAUCACUGCUUCGGCAGUGUAUUAAGAGUACAUGAGGAUCACCCAUGUAGAAGGCACGAGCUGAU | 17.3 | 19.6 |  |  |
| GUCAGCUCGUGAGGAUAUACAUGUGCUGGAAACAGCACUAUUAAGAUCACAUGAGGAUCACCCAUGUAGAAGGCACGAGCUGAU | 47.3 | 630 |  |  |
| GUCAGCUCGUGAGGAUAUACAUGUGCUGGAAACAGCACUAUUAUGUUCACAUGAGGAUCACCCAUGUAGAAGGCACGAGCUGAU | 16.2 | 24.9 |  |  |
| GUCAGCUCGUGAGGAUAUACCACACUGCUUCGGCAGUGUAUUAAGAUCACAUGAGGAUCACCCAUGUAGAAGGCACGAGCUGAU | 6.32 | 34.2 |  |  |
| GUCAUCUCAUGAGGAUAUGCUCGGGUUUCCCGAGCAGAAGGCAUGUCAUACAUGAGGAUCACCCAUGUUGACAUUAAGAUUGUA |  |  | 4.78 | 5.04 |
| GUCAUGUCAGGAUAUGCUUAUGAUGAGUGCUCAGACAUGAUGCAGAAGGGACAUGAGGAUCACCCAUGUACUGA | 22.4 | 26.8 |  |  |
| GUCCAACAUGAGGAUCACCCAUGUCAGGAUAUACCGGGCGAAAGAAAGGCCCAUAAGGGUAGAAGGGACGGUGU | 15.8 | 21 |  |  |
| GUCCGAAGGGAGAAGGGCUAGGAGGUCCAGCUUAUGUGUGUUGCAACAUGAGGAUCACCCAUGUAGCAGGAUAUCCCUUGUACA | 54.2 | 267 |  |  |
| GUCCUACAUGAGGAUCACCCAUGUCAGGAUAUGUAGCGUCCGGGCCAUAAGGCUCGGAGCAGAAGGGACAGGUG | 13.8 | 18.2 |  |  |
| GUCGGAAACGACAAAAGUAUGGAUCCAGAAGGCAUGAUACAUGAGGAUCACCCAUGUCUAAGACAUGAGGAUAUGGAUCCAUAC |  |  | 13.7 | 4.77 |
| GUCGGAAACGACAAACGUAGCAUACGAGAAGGCUGAUCCGCGACAUGAGGAUCACCCAUGUAGUUAGAGGAUAUUGGAUGCUAC |  |  | 81.7 | 17.3 |
| GUCGGAAACGACAAUGAUAGGACUGAGGAUAUACAUAAAUAAUCCUCUACAUGAGGAUCACCCAUGUAGAAGGCAGUCCUAUCU | 19 | 24.6 |  |  |
| GUCGGAAACGACAAUGAUAGGACUGAGGAUAUACAUAAGUAAGUCCUUACAUGAGGAUCACCCAUGUAGAAGGCAGUCCUAUCU | 43.9 | 502 |  |  |
| GUCGUGUGAGGAUAUGGUUCGUCGCAGUGGCGGUCGGCGACCUAGAAGGCACAUGAGGAUCACCCAUGUAUGUG | 122 | 84 |  |  |
| GUCUACAUGACAUGAGGAUCACCCAUGUGUUAUAUUUUUACUAAGGAUAUAUUUUUAAUGUUGAGAUAGAAGGUAGUUUCGGUC | 43 | 45.5 |  |  |
| GUCUACCUAGGAUAUACAUGAGGAUCACCCAUGUAAAGUUUCGUAAAAAGAUAAUCGAGUAGAAGGAGGUGGAU | 20.3 | 20.9 |  |  |
| GUCUUCCUAGGAUAUACAUGAGGAUCACCCAUGUAAAGUUUCGUCAAAGGAUAAUCGAGUAGAAGGAGGUGGAU | 15 | 17.2 |  |  |
| GUGACGAAUGUAGGAUAUGCUGACCAAUGGUCAGCAGAAGGACAUGAGGAUCACCCAUGUCAUCCUUAUAAUGAAUAACGUCAC | 13.5 | 18.6 |  |  |
| GUGACGAAUGUAGGAUAUGCUGAGGAUAACUCAGCAGAAGGACAUGAGGAUCACCCAUGUAAUCCUAAUAAUAAAUAACGUCAC | 12.7 | 18.3 |  |  |

| Sequence | apparent Kd [1] [nM] | apparent Kd [2] [nM] | apparent Kd [3] [nM] | apparent Kd [4] [nM] |
| --- | --- | --- | --- | --- |
| GUGACGAUGUAAGGAUAUGCUGAGGAAUACUCAGCAGAAGGUACAUGAGGAUCACCCAUGUAACGUCACAAUAAUAAUAAUAAU | 13.3 | 24.1 |  |  |
| GUGAGGUAAGGAUAUAGUAGUGAAGGUAAGAUAUGAGAAUGCUAGAAGGUACAUGAGGAUCACCCAUGUUCGGG | 117 | 116 |  |  |
| GUGAGGUCAGGAUAUGCAUGGCGGGACUUGCGUCGUGGCGUGCAGAAGGGACAUGAGGAUCACCCAUGUGGAGU | 157 | 238 |  |  |
| GUGAUACAUGAGGAUCACCCAUGUCACCUCACACGAGGAUAUCUGUGCAGUACUCAGUACGGAGAAGGCGUGGAAA |  |  | 96.7 | 26.4 |
| GUGCAUGUGCGAACUAACCCACAUGAGGAUCACCCAUGUAGGAGAAGGGUCCGGAGGUGCCGUGGACAGGAUAUCCUACGCCUU | 17.5 | 33.2 |  |  |
| GUGCAUUCGUAGAAGGGUGACAUGAGGAUCACCCAUGUGCGCUGGGCUCGGGAGGCAUCAGCGCCACAGGAUAUACGAAGCACC |  |  | 66.8 | 48.6 |
| GUGCAUUCGUAGAAGGGUGACAUGAGGAUCACCCAUGUGCGCUGGGCUCGGGAUGCAUCAGCGCCACAGGAUAUACGAAGCACC |  |  | 117 | 106 |
| GUGCCUAACUAGAAGGCCGAUAGCAAAGCUAUCGGAGGAUAUGGGUUCCGGAAACGGACAUGAGGAUCACCCAUGUGGCACAAA |  |  | 86.5 | 12.8 |
| GUGCGUGGCUAGGAUAUUGUGGAGUUUAGUCAGCGAGAAGGGACUACAUGAGGAUCACCCAUGUGUAGUUGCUC | 212 | 198 |  |  |
| GUGCGUGGCUAGGAUAUUGUGGAGUUUUGUCAGCGAGAAGGAGCCACAUGAGGAUCACCCAUGUGGUGUUGCUC |  | 67.5 |  |  |
| GUGCUCGUGUAAGGAUAUGCAGCCGUUUCGGCUGCAGAAGGUACUAUAAUACAUGAGGAUCACCCAUGUCUCUAUAAUUUGGUG |  |  | 148 | 214 |
| GUGCUGCAACGGUGCACGAGACAUGAGGAUCACCCAUGUGACAGAAGGGACUUGUUAAAGGUAGGUCAGGAUAUGUCUUAAAAG |  |  | 191 | 53.1 |
| GUGCUUGUCGAAGGAUAUGGUUACAUGAGGAUCACCCAUGUUAUGCUUGGAAAAUUGUUUAGUUUCCAGAAGGUCGAUUAGUUG | 19.7 | 17.7 |  |  |
| GUGCUUGUCGGAGGAUAUGGUUACAUGAGGAUCACCCAUGUUAUGCUUGGUUACUUGUUUAGUUUCCAGAAGGUCGGUUGGUUG | 61.1 | 71.2 |  |  |
| GUGGAGUACGUAGGAUAUGUAGGAUAUUCCUACAUGAGGAUCACCCAUGUUAGCAUGGAAGAAGGACAGAAGGACGUGCUCCAG |  |  | 1180 | 15 |
| GUGGCGGCCACAGGAUAUACCCGCGGUAGCCUGGUAGAAGGGUGGUCUCUCAGUCACAACAUGAGGAUCACCCAUGUAGAAAUC |  |  | 25.8 | 35.5 |
| GUGGUACAUGAGGAUCACCCAUGUGUGGGCGCGUGAGGAUAUGUCCGUACCUGGCGUACGAUAGAAGGCAUGGUGC |  |  | 73.9 | 34.6 |
| GUGGUAUUCGUAGGAUAUCCGUCGCCACCGUGUGGAGAAGGACGAACAUGAGGAUCACCCAUGUAUCAUGGUGUGGGCGUUGUC | 149 | 148 |  |  |
| GUGGUCAGACAUGAGGAUCACCCAUGUGGAAUAAAUAAGGAACAGGAUAUGGAAUAUAGGAUAUACCAGAAGGGUUGGUUGGUG |  |  | 72.3 | 82.4 |

| Sequence | apparent Kd [1] [nM] | apparent Kd [2] [nM] | apparent Kd [3] [nM] | apparent Kd [4] [nM] |
| --- | --- | --- | --- | --- |
| GUGGUCAGACAUGAGGAUCACCCAUGUGGAAUAAAUAAGGUUUAGGAUAUGGAAUAUAGGAUAUACCAGAAGGGAGGGUUGGUG |  |  | 142 | 146 |
| GUGGUUGUCGUAGGAUAUGUAGGAUAUUCCUACAUGAGGAUCACCCAUGUUAGCAUGGAAGAAGGACAGAAGGACGAUGACCAG |  |  | 904 | 15.1 |
| GUGGUUGUCGUAGGAUAUGUAGGAUAUUCCUACAUGAGGAUCACCCAUGUUCGCAUGGAAGAAGGACGGAAGGACGAUGACCAC |  |  | 156 | 129 |
| GUGUACAGAGGAUAUACAUAAGCUAGGAAACUAGCUACUUCACAUGAGGAUCACCCAUGUAGAAGGCUGUACAC | 16.1 | 16.3 |  |  |
| GUGUACAGAGGAUAUACAUGAGCAUGGAAACAUGCAUCUUCACAUGAGGAUCACCCAUGUAGAAGGCUGUACAC | 227 | 75 |  |  |
| GUGUACAGAGGAUAUACAUGGGCAUGAAAACAUGCAUCUUCACAUGAGGAUCACCCAUGUAGAAGGCUGUACAC | 24.6 | 16.9 |  |  |
| GUGUACAGAGGAUAUGCACGAGUAGUUACGAAAGUAACUGCACAUGAGGAUCACCCAUGUAGAAGGCUGUACAC | 17.9 | 16.7 |  |  |
| GUGUACGGAGGAUAUAUAUGGGCAGGCUGACCUGCAGCUUCACAUGAGGAUCACCCAUGUAGAAGGCUGUACAC | 41.9 | 224 |  |  |
| GUGUAGCAAGGAUAUACAUGAGGAUCACCCAUGUGAAUAAGAUAGAAUAAGAUAAAGUGUAGAAGGUGUAGUGU | 35.3 | 35.7 |  |  |
| GUGUAUCGCCUCGAGGAUAUCCUGUCAUGCACAUGAGGAUCACCCAUGUAAGAGCGAGUUUUUUGGGAGAAGGCGAGUUCUCGGU |  |  | 90.3 | 30.4 |
| GUGUUACAUGAGGAUCACCCAUGUUGUUGUAGAUAAGGAUAUAUGGUAACGAGAGAAAUAAUAGAAGGUAUUAGGC |  |  | 37 | 31.6 |
| GUGUUGGUAGGAUAUCCACCGACAAACAUGAGGAUCACCCAUGUGACGCUCCCUUGUCUUGGAGAAGGGCCGGCAU | 50.4 | 49.1 |  |  |
| GUGUUUGAUGAGGAUAUCGCUGUGGGUACACAGCGAGAAGGCAUUACAUGAGGAUCACCCAUGUAGUGUGGGUU | 24 | 105 |  |  |
| GUUAAACAUGAGGAUCACCCAUGUAAGGAUAUGCUGCGGUCGAGAUGAAGUGAAUGCAGCAGAAGGUACAAUUG | 116 | 99.9 |  |  |
| GUUAAGGUAGGAUAUACGAGAAUAUAGGGUAGAUAUAUAACACAUGAGGAUCACCCAUGUAGAAGGACCAAUUG | 33.8 | 95.6 |  |  |
| GUUAAGGUAGGAUAUACGAUAAUAUAGGGUAGAUAUAUAACACAUGAGGAUCACCCAUGUAGAAGGACCAAGUG | 41.5 | 170 |  |  |
| GUUACACAUGAGGAUCACCCAUGUAAGGAUAUGCUGCGGUCGCGCUGACGUGACUGCAGCAGAAGGUACAAAUG | 77.4 | 92.1 |  |  |
| GUUAGUUAAGGAUAUACAGGGAGCCGCGGCGUCUCGCCGCAACAUGAGGAUCACCCAUGUAGAAGGUAGCCAUU | 31.3 | 66.6 |  |  |
